Results published in ChEMBL document CHEMBL5058577, “EUbOPEN Chemogenomics Library 2 (Multiplex)” (2022).

Tested on: HEK-293T
Test: Multiplex assay against HEK293T
Type: toxicity, cell-based
Details: human
How it was run: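 Live cells carried four stains from seeding: Hoechst33342, BioTracker Green Microtubule Cytoskeleton Dye, MitoTracker Red and Annexin V Alexa Fluor 680. They were imaged on a CQ1 microscope at 37°C and 5% CO2 after compound addition. Using CellPathfinder machine-learning gating, cells were split into Hoechst high-intensity objects or normal cells, normal cells into healthy, pyknosed or fragmented nuclei, and pyknosed cells into mitotic or apoptotic; tubulin, mitochondrial-mass and membrane-permeability phenotypes are per cents of healthy-nucleus cells.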

[1] = 12 h, 1 µM, compound concentration 1 uM, replicate 1
[2] = 12 h, 1 µM, compound concentration 1 uM, replicate 2
[3] = 12 h, 10 µM, compound concentration 10 uM, replicate 1
[4] = 12 h, 10 µM, compound concentration 10 uM, replicate 2
[5] = 24 h, 1 µM, compound concentration 1 uM, replicate 1
[6] = 24 h, 1 µM, compound concentration 1 uM, replicate 2
[7] = 24 h, 10 µM, compound concentration 10 uM, replicate 1
[8] = 24 h, 10 µM, compound concentration 10 uM, replicate 2
[9] = 48 h, 1 µM, compound concentration 1 uM, replicate 1
[10] = 48 h, 1 µM, compound concentration 1 uM, replicate 2
[11] = 48 h, 10 µM, compound concentration 10 uM, replicate 1
[12] = 48 h, 10 µM, compound concentration 10 uM, replicate 2

## N#Cc1c(N)nc(SCc2csc(-c3ccc(Cl)cc3)n2)c(C#N)c1-c1ccc(OCCO)cc1 [CAPADENOSON]
[1]
  Population Apoptotic (%): 36%
  Population Fragmented Nuclei (%): 6%
  Population Healthy Nuclei (%): 79%
  Population Hoechst High Intensity Objects (%): 8%
  Population Membrane Permeable-Phenotype (%): 0%
  Population Mitochondria Different-Phenotype (%): 59%
  Population Mitotic Cells (%): 63%
  Population Normal (%): 91%
  Population Pyknosed Nuclei (%): 13%
  Population Tubulin-Different-Phenotype (%): 44%
  Total Cell Count: 373
[2]
  Population Apoptotic (%): 54%
  Population Healthy Nuclei (%): 80%
  Population Hoechst High Intensity Objects (%): 4%
  Population Mitochondria Different-Phenotype (%): 60%
  Population Mitotic Cells (%): 45%
  Population Normal (%): 95%
  Population Pyknosed Nuclei (%): 12%
  Population Tubulin-Different-Phenotype (%): 34%
  Total Cell Count: 375
[3]
  Population Apoptotic (%): 57%
  Population Fragmented Nuclei (%): 7%
  Population Healthy Nuclei (%): 75%
  Population Hoechst High Intensity Objects (%): 12%
  Population Membrane Permeable-Phenotype (%): 0%
  Population Mitochondria Different-Phenotype (%): 82%
  Population Mitotic Cells (%): 42%
  Population Normal (%): 87%
  Population Pyknosed Nuclei (%): 17%
  Population Tubulin-Different-Phenotype (%): 62%
  Total Cell Count: 307
[4]
  Population Apoptotic (%): 70%
  Population Fragmented Nuclei (%): 6%
  Population Healthy Nuclei (%): 73%
  Population Hoechst High Intensity Objects (%): 14%
  Population Membrane Permeable-Phenotype (%): 1%
  Population Mitochondria Different-Phenotype (%): 85%
  Population Mitotic Cells (%): 29%
  Population Normal (%): 85%
  Population Pyknosed Nuclei (%): 20%
  Population Tubulin-Different-Phenotype (%): 63%
  Total Cell Count: 388
[5]
  Population Apoptotic (%): 36%
  Population Fragmented Nuclei (%): 5%
  Population Healthy Nuclei (%): 76%
  Population Hoechst High Intensity Objects (%): 6%
  Population Membrane Permeable-Phenotype (%): 2%
  Population Mitochondria Different-Phenotype (%): 38%
  Population Mitotic Cells (%): 63%
  Population Normal (%): 93%
  Population Pyknosed Nuclei (%): 17%
  Population Tubulin-Different-Phenotype (%): 34%
  Total Cell Count: 450
[6]
  Population Apoptotic (%): 37%
  Population Fragmented Nuclei (%): 7%
  Population Healthy Nuclei (%): 79%
  Population Hoechst High Intensity Objects (%): 4%
  Population Membrane Permeable-Phenotype (%): 0%
  Population Mitochondria Different-Phenotype (%): 44%
  Population Mitotic Cells (%): 62%
  Population Normal (%): 95%
  Population Pyknosed Nuclei (%): 12%
  Population Tubulin-Different-Phenotype (%): 23%
  Total Cell Count: 456
[7]
  Population Apoptotic (%): 65%
  Population Fragmented Nuclei (%): 8%
  Population Healthy Nuclei (%): 68%
  Population Hoechst High Intensity Objects (%): 14%
  Population Membrane Permeable-Phenotype (%): 0%
  Population Mitochondria Different-Phenotype (%): 94%
  Population Mitotic Cells (%): 34%
  Population Normal (%): 85%
  Population Pyknosed Nuclei (%): 22%
  Population Tubulin-Different-Phenotype (%): 62%
  Total Cell Count: 319
[8]
  Population Apoptotic (%): 73%
  Population Fragmented Nuclei (%): 4%
  Population Hoechst High Intensity Objects (%): 13%
  Population Mitochondria Different-Phenotype (%): 89%
  Population Mitotic Cells (%): 26%
  Population Normal (%): 86%
  Population Pyknosed Nuclei (%): 26%
  Population Tubulin-Different-Phenotype (%): 61%
  Total Cell Count: 391
[9]
  Population Apoptotic (%): 31%
  Population Fragmented Nuclei (%): 10%
  Population Healthy Nuclei (%): 79%
  Population Hoechst High Intensity Objects (%): 4%
  Population Membrane Permeable-Phenotype (%): 1%
  Population Mitochondria Different-Phenotype (%): 32%
  Population Mitotic Cells (%): 68%
  Population Normal (%): 95%
  Population Pyknosed Nuclei (%): 10%
  Population Tubulin-Different-Phenotype (%): 23%
  Total Cell Count: 621
[10]
  Population Apoptotic (%): 32%
  Population Fragmented Nuclei (%): 11%
  Population Healthy Nuclei (%): 80%
  Population Hoechst High Intensity Objects (%): 3%
  Population Membrane Permeable-Phenotype (%): 2%
  Population Mitochondria Different-Phenotype (%): 23%
  Population Mitotic Cells (%): 67%
  Population Normal (%): 96%
  Population Pyknosed Nuclei (%): 8%
  Population Tubulin-Different-Phenotype (%): 18%
  Total Cell Count: 787
[11]
  Population Apoptotic (%): 66%
  Population Fragmented Nuclei (%): 11%
  Population Healthy Nuclei (%): 68%
  Population Hoechst High Intensity Objects (%): 12%
  Population Membrane Permeable-Phenotype (%): 0%
  Population Mitochondria Different-Phenotype (%): 89%
  Population Mitotic Cells (%): 33%
  Population Normal (%): 87%
  Population Pyknosed Nuclei (%): 20%
  Population Tubulin-Different-Phenotype (%): 67%
  Total Cell Count: 406
[12]
  Population Apoptotic (%): 63%
  Population Fragmented Nuclei (%): 12%
  Population Healthy Nuclei (%): 73%
  Population Hoechst High Intensity Objects (%): 10%
  Population Mitochondria Different-Phenotype (%): 88%
  Population Mitotic Cells (%): 36%
  Population Normal (%): 89%
  Population Pyknosed Nuclei (%): 14%
  Population Tubulin-Different-Phenotype (%): 64%
  Total Cell Count: 423
